Shown are actives, neighbours in structure and some others; about 0.98% of the full set was active somewhere.
Rtt109 HAT inh – C. albicans Rtt109 histone acetyltransferase inhibition; Q5AAJ8; purified Rtt109/Vps75, ThioGlo CoA-SH fluorescence, 4 h; inhibition, % at 34.9 µM; 330,000 compounds, 0.16% hits; AID 540336;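 active means inhibition of at least 50% in every replicate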
Target sequence (Q5AAJ8 whole entry, looked up): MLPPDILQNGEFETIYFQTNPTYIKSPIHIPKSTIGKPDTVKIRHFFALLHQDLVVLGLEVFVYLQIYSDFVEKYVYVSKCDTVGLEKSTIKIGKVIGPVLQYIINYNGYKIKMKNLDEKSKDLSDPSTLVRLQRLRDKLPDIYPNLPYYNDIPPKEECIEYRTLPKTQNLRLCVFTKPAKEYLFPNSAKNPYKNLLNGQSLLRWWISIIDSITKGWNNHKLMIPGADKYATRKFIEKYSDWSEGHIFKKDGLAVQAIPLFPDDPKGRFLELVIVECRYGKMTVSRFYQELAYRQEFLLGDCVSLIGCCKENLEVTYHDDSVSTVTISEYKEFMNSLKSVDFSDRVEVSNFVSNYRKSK
C2C12 statin – protects C2C12 myotubes from simvastatin toxicity; ATP luminescence, 48 h; scaled: DMSO 0, geranylgeraniol control 100; rescue of ATP level, % at 7.49 µM; 330,000 compounds, 0.78% hits; AID 602340;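 active means mean ATP rescue above about 67%, or every replicate alone reaching that limit, limit read from the data, passing the limit was not always enough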;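 further: myotubes were challenged with 10 µM simvastatin during compound exposure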
ERAP1 HTS inh – inhibitors of human ERAP1 aminopeptidase. Q9NZ08. recombinant ERAP1, Leu-AMC fluorescence, 60 min. inhibition, % at 10.7 µM. 340,000 compounds, 0.15% hits;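 active means mean replicate inhibition of at least 30%, or all replicates individually reaching that 30% level; inactive means mean below 30% and not every replicate reaching it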;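 further: 0% = neutral control wells and 100% = L-leucinethiol positive control wells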
S100A4 MyoIIA – S100A4-myosin IIA interaction inhibition. 360,000 compounds, 0.14% hits. AID 652163. S100A4/TAMRA-MyoIIA peptide fluorescence polarization. inhibition, % at 10.7 µM. P26447;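 active means mean inhibition of at least 70% across replicates, with every replicate also reaching that level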
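assay system = human S100A4 monomer with TAMRA-labelled myosin IIA peptide | also added = labelled myosin peptide probe, 5 nM | incubation = 5 min between mix addition and reading | control set = DMSO and TFP controls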
PGC1a acetyl inh – modulators of PGC1a acetylation; U2OS PGC1a acetylation, AlphaScreen anti-acetyl-lysine; with virally co-expressed GCN5 acetyltransferase; inhibition, % at 15.6 µM; 350,000 compounds, 0.17% hits;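 active means every replicate shows inhibition of at least 40%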;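 further: 0% = neutral control wells and 100% = positive control wells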
Numbers without * were called inactive; u = inconclusive; x = no result shown.

SMILES	Rtt109 HAT inh	C2C12 statin	ERAP1 HTS inh	S100A4 MyoIIA	PGC1a acetyl inh
O=C(CN1CCCC1)Nc1cc(C(F)(F)F)ccc1Cl	-5	x	7	8	-15
CN1C(=O)c2cc(NC(=O)Cc3cccs3)ccc2OC[C@H]2O[C@@H](CC(=O)NCc3ccc(-c4ccccc4)cc3)CC[C@H]21	x	72*	0	-4	-3
CCc1nnc(N/N=C/c2c(Cl)cccc2Cl)n1N	8	-38	x	x	64*
COc1ccc(S(=O)(=O)Nc2ccc3c(c2)CC(=O)N([C@@H](C)CO)C[C@H](C)[C@H](CN(C)Cc2ccccc2)O3)cc1	x	54	-1	-1	x
O=C(Nc1ccc(-c2nc3ncccc3o2)cc1)c1ccc([N+](=O)[O-])o1	-8	226*	-1	5	x
C[N+]1(CC2COC3(CCCCC3)O2)CCCC1 (stereo not drawn)	-3	x	81*	-1	x
COc1ccc(CN(C)C[C@H]2Oc3ccc(NC(=O)NC4CCCCC4)cc3C(=O)N([C@@H](C)CO)C[C@H]2C)cc1	x	6	-3	12	-10
CO[C@@H]1CN(C)C(=O)c2cc(NC(C)=O)ccc2OC[C@@H](C)N(C(=O)C2CCC2)C[C@@H]1C	x	-3	-1	-10	x
O=C(c1ccc(Br)cc1)N1CCCC1	4	94*	x	x	5
COc1ccc(C(C)(O)c2nc(-c3ccc(OC)c(OC)c3)cs2)cc1 (stereo not drawn)	x	31	-3	-2	x
Cc1ccc(S(=O)(=O)Nc2ccc(O)c3cccnc23)cc1	128*	34	1	-5	-12
C[C@H]1CN([C@@H](C)CO)C(=O)Cc2cc(N(C)C)ccc2O[C@H]1CN(C)Cc1ccc(C(F)(F)F)cc1	x	-88	x	0	3
N#C[C@@H]1[C@@H](c2ccc(C#Cc3cccnc3)cc2)[C@@H](CO)N1C(=O)NC1CCCCC1	x	-10	-1	3	0
COc1ccc(/C(O)=C2/C(=O)C(=O)N(CCN(C)C)C2c2ccccn2)cc1OC (stereo not drawn)	6	118*	x	x	3
O=C(C[C@@H]1C=C[C@H](NC(=O)C2CC2)[C@@H](CO)O1)NCc1ccncc1	x	-6	-2	-15	0
Cn1c(C(=O)NCCC2=CCCCC2)cc2c(=O)n3ccccc3nc21	-17	-3	x	x	0
C[C@H](CO)N1C[C@H](C)[C@H](CN(C)C(=O)NC2CCCCC2)OCCCC[C@H](C)Oc2ccc(NC(=O)Nc3ccccc3)cc2C1=O	x	x	2	4	4
O=C1c2ccc(Oc3ccc4c(c3)C(=O)N(CCCCO)C4=O)cc2C(=O)N1CCCCO	-8	x	x	x	9
CCOC(=O)NC(=O)CSc1nnnn1-c1ccc(C)cc1	-6	-1	x	x	94*
CN1CCN(c2ccc(NC(=O)c3ccc([N+](=O)[O-])o3)cc2Cl)CC1	-4	94*	-2	2	x
O=C(Nc1ccc2oc(-c3ccncc3)nc2c1)c1ccc([N+](=O)[O-])o1	-4	145*	3	-3	x
CS(=O)(=O)N1CC(=O)N2[C@H](C1)[C@@H](c1ccc(C#CCc3ccccc3)cc1)[C@@H]2CO	x	x	-1	-3	5
O=C(NCC(c1ccco1)N1CCCC1)c1ccc(Cl)cc1 (stereo not drawn)	-6	92*	x	x	5
C#CCOCCOCCOCCNc1nc(N2CCN(C(=O)[C@H](CCCN=C(N)N)n3cc(C(N)[C@@H](C)CC)nn3)CC2)nc(N2CCN(C(=O)[C@H](CCC(=O)O)n3cc([C@@H](N)CC(N)=O)nn3)CC2)n1 (stereo partly drawn)	0	10	-8	-16	9
CC(C)(C)NC(=O)C(c1ccc(F)cc1)N(CCc1ccccc1)C(=O)c1ccn[nH]1 (stereo not drawn)	-4	12	2	-3	3
C/C=C/c1ccc2c(c1)O[C@@H](CN(C)C(=O)CN(C)C)[C@@H](C)CN([C@@H](C)CO)S2(=O)=O	x	0	1	1	2
O=C1C(Cl)=C(N2CCOCC2)C(=O)N1c1cccc(C(F)(F)F)c1	u	-4	2	-1	-2
CCS(=O)(=O)N1CCCCN2[C@@H](CO)[C@@H](c3ccc(-c4ccccc4C)cc3)[C@@H]2C1	x	x	4	-4	7

Screening results as filed in PubChem.
